For data set [1], the system named is Plasma. As to the kind of experiment: Plasma concentration in Beagle dog at 0.5 mg/kg, iv administered as bolus dose by HPLC based liquid scintillation counting analysis. Type of data set: ADME, organism-based, Canis lupus familiaris. To be noted: in vivo. Set-up: dose 0.5 mg/kg, route intravenous.
For data set [2], the system named is Rattus norvegicus. Briefly: Unbound renal clearance in Crj:CD(SD)IGS rat at 0.5 mg/kg, iv administered as bolus dose measured from 0 to 24 hrs by HPLC-based liquid scintillation counting analysis. Type of data set: ADME, organism-based, Kidney. Set-up: dose 0.5 mg/kg, route intravenous. To be noted: in vivo. The gist of the method:
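Male Crj:CD(SD)IGS rats received [14C]M-III in saline as an IV bolus at 0.5 mg–2.6 MBq/kg. Urine was collected in metabolic cages over 0–24 h. M-III in urine was taken as total urinary 14C times the M-III fraction, measured by direct HPLC, 1-min fraction collection and scintillation counting. CLrenal = urinary M-III / AUC. Unbound CLrenal = CLrenal / free fraction, from in vivo ultrafiltration binding. n = 3.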

The nature of data set [3]: Ratio of drug level in kidney cortex to plasma in Beagle dog at 0.5 mg/kg, iv administered as bolus dose by HPLC-based liquid scintillation counting analysis. The format is ADME, organism-based, Canis lupus familiaris. Set-up: dose 0.5 mg/kg, route intravenous. The gist of the method: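 Rats received [14C]M-III in saline by continuous jugular-vein infusion for 4 h (0.5 mg/rat/h per methods; 0.25 mg/h in legend), then aortic blood and kidneys were collected. Dogs received a 0.5 mg/kg iv bolus, with blood and kidneys (cortex and medulla separated) collected at 24 h. 14C was measured in tissue homogenates and plasma as a tissue/plasma ratio. Rat n = 3, dog n = 2.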

A short description of data set [4]: In vivo plasma protein binding in Crj:CD(SD)IGS rat at 0.125 mg/hr, iv administered as continuous infusion by ultrafiltration method in presence of 31 mg/hr/kg probenecid. Type of data set: ADME, organism-based. To be noted: with probenecid 31 mg/hr/kg, read-out: PPB (converted). In a few lines: (§1)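 Rats received a continuous iv infusion of [14C]M-III at 0.125 mg/rat/h, with probenecid co-infused at 16, 31 or 62 mg/h/kg or vehicle alone, for 5 h. Arterial plasma was sampled during infusion. CLtot = infusion rate / steady-state plasma M-III (120–180 min). Unbound fraction was measured by ultrafiltration of 5-h plasma (10,000 MWCO, 1500g, 37°C, 10 min). CLint = CLtot / unbound ratio.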

Data set [5] can be described thus: AUC infinity in Crj:CD(SD)IGS rat at 0.5 mg/kg, iv administered as bolus dose by HPLC-based liquid scintillation counting analysis. The format is ADME, organism-based. Set-up: time infinity, dose 0.5 mg/kg, route intravenous. Conditions: plasma. The gist of the method:
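Male Crj:CD(SD)IGS rats (285–324 g, 8 weeks) were given [14C]M-III in saline (0.5 mg/ml) as an IV bolus of 0.5 mg–2.6 MBq/kg. Tail-vein blood was sampled from 5 min to 24 h to give heparinized plasma. After acetonitrile deproteinization, samples went through HPLC with fraction collection and scintillation counting. AUCinf = AUClast + Clast/kel, with terminal kel from linear regression; n = 3.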

A short description of data set [6]: In vitro plasma protein binding in dog at 0.5 ug/ml by ultrafiltration method. Type of data set: ADME, cell-free, Canis lupus familiaris. To be noted: read-out: PPB (converted). The gist of the method: (§2)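 [14C]M-III in saline was added to rat or dog plasma at final 0.5, 5 and 50 µg/ml. Plasma was ultrafiltered by centrifugation at 1500g and 37°C for 10 min, and 14C was measured in plasma and filtrate. Mean ± S.D., n = 3.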

A short description of data set [7]: Apparent volume of distribution in Crj:CD(SD)IGS rat at 0.5 mg/kg, iv administered as bolus dose by HPLC-based liquid scintillation counting analysis. Also noted: dose 0.5 mg/kg, route intravenous. Type of data set: ADME, organism-based. Conditions: in vivo, read-out: Vd(app). The gist of the method: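 [14C]M-III in saline given as a single iv bolus at 0.5 mg/kg to male rats (tail-vein blood, 5 min–24 h) or male beagle dogs (cephalic-vein blood, 5 min–168 h). Heparinized plasma counted for radioactivity; M-III quantified by HPLC with fraction collection and liquid scintillation counting. C5 min read directly; terminal t1/2 by linear regression, kel = ln2/t1/2, Vd = dose/back-extrapolated C0, CLtot = dose/AUCinf. Mean ± S.D., n = 3.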

For another data set, the system named is Canis familiaris. As to the kind of experiment: Unbound renal clearance in Beagle dog at 0.5 mg/kg, iv administered as bolus dose measured from 0 to 168 hrs by HPLC-based liquid scintillation counting analysis. Set-up: dose 0.5 mg/kg, route intravenous. The format is ADME, organism-based, Canis lupus familiaris, Kidney. Conditions: in vivo. In a few lines:
(§3)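 After a 0.5 mg/kg iv bolus of [14C]M-III, urine was collected 0–24 h (rat) or 0–168 h (dog) and injected directly onto HPLC with fraction collection and scintillation counting. M-III in urine was derived from the urinary 14C excretion ratio and the [14C]M-III composition. CLrenal = urinary M-III amount / AUC0–24 h (rat) or AUC0–168 h (dog). Unbound CLrenal = CLrenal / free fraction.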

Data set [8] in a line: Unbound fraction in Crj:CD(SD)IGS rat plasma at 0.125 mg/hr, iv administered as continuous infusion by ultrafiltration method in presence of 62 mg/hr/kg probenecid. Conditions: with probenecid 62 mg/hr/kg (co-administered). The format is ADME, organism-based. The gist of the method: as §1
A short description of data set [9]: Drug excretion in Beagle dog feces assessed as excretion ratio of [14C] at 0.5 mg/kg, iv administered as bolus dose measured from 0 to 168 hrs by HPLC-based liquid scintillation counting analysis. The format is ADME, organism-based, Canis lupus familiaris. Set-up: dose 0.5 mg/kg, route intravenous. To be noted: in vivo. The gist of the method: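 Male rats in metabolic cages with urine/feces separator, or beagle dogs, after a 0.5 mg/kg iv bolus of [14C]M-III in saline. Radioactivity in urine and feces collected 0–24 h (rats) or 0–168 h (dogs) was counted and expressed as percent of dose. Mean ± S.D., n = 3.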

The nature of data set [10]: Plasma concentration in Crj:CD(SD)IGS rat at 0.125 mg/hr, iv administered as continuous infusion measured after 3 hrs by HPLC based liquid scintillation counting analysis in presence of probenecid. Conditions: with probenecid (dose not stated). Type of data set: ADME, organism-based. In a few lines:
(§4)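 Rats were continuously infused iv with [14C]M-III at 0.125 mg/rat/h, plus probenecid (4.7, 9.4, 18.6 mg/rat/h) or vehicle. Femoral-artery blood was taken at 0.5, 1, 2, 3 and 4 h, with terminal aortic blood at 5 h. Plasma radioactivity was measured, with probenecid quantified by HPLC-UV at 240 nm against spiked-plasma calibration from 0.1 to 100 µg/ml.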

The test system of data set [11] is Rattus norvegicus. As to the kind of experiment: Intrinsic total body clearance in Crj:CD(SD)IGS rat at 0.125 mg/hr, iv administered as continuous infusion by HPLC based liquid scintillation counting analysis in presence of 62 mg/hr/kg probenecid. The format is ADME, organism-based. To be noted: in vivo. The gist of the method:
as §1

The nature of data set [12]: In vitro plasma protein binding in rat at 50 ug/ml by ultrafiltration method. Type of data set: ADME, cell-free. To be noted: read-out: PPB (converted). In a few lines:
as §2

Data set [13] in a line: Renal clearance in Crj:CD(SD)IGS rat at 0.5 mg/kg, iv administered as bolus dose measured from 0 to 24 hrs by HPLC-based liquid scintillation counting analysis. The format is ADME, organism-based, Kidney. Also noted: dose 0.5 mg/kg, route intravenous. To be noted: in vivo. The gist of the method:
as §3

In data set [14] the test system is Plasma. Briefly: Plasma concentration in Crj:CD(SD)IGS rat at 0.125 mg/hr, iv administered as continuous infusion by HPLC based liquid scintillation counting analysis. Type of data set: ADME, organism-based. Conditions: in vivo. The gist of the method: as §4
Data set [15] is described as follows: Total body clearance in Crj:CD(SD)IGS rat at 0.125 mg/hr, iv administered as continuous infusion by HPLC based liquid scintillation counting analysis in presence of 16 mg/hr/kg probenecid. Conditions: in vivo, with probenecid 16 mg/hr/kg. The format is ADME, organism-based. The gist of the method:
as §1

The subject of data set [16] is Rattus norvegicus. As to the kind of experiment: Intrinsic total body clearance in Crj:CD(SD)IGS rat at 0.125 mg/hr, iv administered as continuous infusion by HPLC based liquid scintillation counting analysis. Type of data set: ADME, organism-based. Conditions: in vivo. In a few lines: as §1

Regarding `N[14c]1[14cH][14cH][14c](OS(=O)(=O)O)[14cH][14c]1Cl`, the figures for the Cp with Plasma [1] and with Plasma [14] were 2500 ng/mL and 600 ng/mL, respectively. For the same compound, the CL free in the data set on Rattus norvegicus [2] was determined as 96.3 mL/min/kg; with Canis familiaris, 0.0585 mL/min/kg. Further, the Kp in [3] worked out at 0.1. Further, the values for the fraction unbound in data set [4] and in data set [8] were 0.197 and 0.184, respectively. Also, in [5], the AUC(0-inf) worked out at 802 ng·h/mL. For the same compound, in data set [6], the fraction unbound at 0.5 ug/ml was 0.098. Moreover, in data set [7], the Vd came out at 0.14 L/kg. In data set [9], the Drug excretion is 7.7%. For the same compound, the concentration at 3 h in [10] was 3600 ng/mL. Further, the CL in the data set on Rattus norvegicus [11] turned out to be 9.38 mL/min/kg. Further, the fraction unbound at 50 ug/ml in data set [12] is 0.102. In addition, in data set [13], the CL renal was 9.47 mL/min/kg. Besides, the clearance in data set [15] is 4.45 mL/min/kg; in the data set on Rattus norvegicus [16], 130 mL/min/kg.

The values above are taken from ChEMBL document CHEMBL3526115, “Differences in the pharmacokinetics of 4-amino-3-chlorophenyl hydrogen sulfate, a metabolite of resatorvid, in rats and dogs” (Drug Metab Dispos, 2012).
